# Measurements: ChEMBL document CHEMBL2069223, “Near-infrared fluorescent divalent RGD ligand for integrin αvβ₃-targeted optical imaging” (Bioorg Med Chem Lett, 2012)
# The source made the active and inactive calls. The calls are words filed in the database; no cut-off is given here.
# Tests used:
# Integrin alpha-V/beta-3 [1] = target: T1, Integrin alpha-V/beta-3 (Homo sapiens, UniProt P05106+P06756); test: Binding affinity to integrin alphavbeta3 in human A549 cells assessed as cellular uptake after 1 hr by NIR Fluorescence microscopy analysis; format: cell-based
# Outline: (§1)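 Integrin αvβ3-positive A549 cells were incubated with the NIR fluorescent probes. Cellular binding and uptake were then imaged by NIR fluorescence microscopy at separate incubation time points.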
# Integrin alpha-V/beta-3 [2] = target: T1, Integrin alpha-V/beta-3; test: Binding affinity to integrin alphavbeta3 in human A549 cells assessed as cellular uptake after 6 hrs by NIR Fluorescence microscopy analysis; format: cell-based; outline: as §1
# Kidney [3] = test: Biodistribution in kidney of nude mouse xenografted with human A549 cells expressing integrin alphavbeta3 at 60 uM, iv after 4 hrs by NIR Fluorescence image analysis; format: ADME, organism-based; settings: in vivo
# Outline: (§2)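 Nude mice bearing A549 xenografts (5–7 mm diameter) received 100 µL of 60 µM probe by tail-vein injection. Noninvasive whole-body NIR fluorescence imaging (excitation 780 nm, emission 830 nm) was done at 1, 4 and 24 h post-injection, and tissue fluorescence intensity was measured from the images.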
# Integrin alpha-V/beta-3 [4] = target: T1, Integrin alpha-V/beta-3; test: Binding affinity to integrin alphavbeta3 in human A549 cells assessed as cellular uptake in nucleus measured by co-localization with DRAQ5 after 16 hrs by two-dimensional confocal image analysis; format: cell-based
# Outline: (§3)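 A549 cells incubated with probe for 16 h. Confocal imaging with excitation at 488, 633 and 755 nm, scanning a field at 2 µs per pixel. Images overlay a nuclear stain, a mitochondrial stain and cypate fluorescence, and subcellular localization is judged from this co-localization.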
# Integrin alpha-V/beta-3 [5] = target: T1, Integrin alpha-V/beta-3; test: Binding affinity to integrin alphavbeta3 in human A549 cells assessed as cellular uptake in mitochondria measured by co-localization with mitotracker orange CM-TMRos after 16 hrs by two-dimensional confocal image analysis; format: cell-based; outline: as §3
# Liver [6] = test: Biodistribution in liver of nude mouse xenografted with human A549 cells expressing integrin alphavbeta3 at 60 uM, iv after 4 hrs by NIR Fluorescence image analysis; format: ADME, organism-based; settings: in vivo; outline: as §2
# Integrin alpha-V/beta-3 [7] = target: T1, Integrin alpha-V/beta-3; test: Displacement of [125I]-c(RGDyK) from human integrin alphavbeta3 after 16 hrs by scintillation counting; format: protein-complex assay
# Kidney [8] = test: Biodistribution in kidney of nude mouse xenografted with human A549 cells expressing integrin alphavbeta3 at 60 uM, iv after 24 hrs by NIR Fluorescence image analysis; format: ADME, organism-based; settings: in vivo
# Outline: (§4)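 Nude mice bearing A549 xenografts (5–7 mm diameter) received 100 µL of 60 µM probe by tail-vein injection. Animals were euthanized at 24 h post-injection. Excised organs were imaged ex vivo for NIR fluorescence (excitation 780 nm, emission 830 nm), and organ fluorescence intensity was measured.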
# Pancreas = test: Biodistribution in pancreas of nude mouse xenografted with human A549 cells expressing integrin alphavbeta3 at 60 uM, iv after 24 hrs by NIR Fluorescence image analysis; format: ADME, organism-based; settings: in vivo; outline: as §4
# Muscle tissue = test: Biodistribution in muscle of nude mouse xenografted with human A549 cells expressing integrin alphavbeta3 at 60 uM, iv after 24 hrs by NIR Fluorescence image analysis; format: ADME, organism-based; settings: in vivo; outline: as §4
# Mus musculus [9] = test: Biodistribution in adrenal of nude mouse xenografted with human A549 cells expressing integrin alphavbeta3 at 60 uM, iv after 24 hrs by NIR Fluorescence image analysis; format: ADME, organism-based, Adrenal tissue; settings: in vivo; outline: as §4
# Spleen = test: Biodistribution in spleen of nude mouse xenografted with human A549 cells expressing integrin alphavbeta3 at 60 uM, iv after 24 hrs by NIR Fluorescence image analysis; format: ADME, organism-based; settings: in vivo; outline: as §4
# Blood = test: Biodistribution in blood of nude mouse xenografted with human A549 cells expressing integrin alphavbeta3 at 60 uM, iv after 24 hrs by NIR Fluorescence image analysis; format: ADME, organism-based; settings: in vivo; outline: as §4
# Mus musculus [10] = test: Biodistribution in tumor of nude mouse xenografted with human A549 cells expressing integrin alphavbeta3 at 60 uM, iv after 4 hrs by NIR Fluorescence image analysis; format: ADME, organism-based, Neoplasm; settings: in vivo; outline: as §2
# Heart = test: Biodistribution in heart of nude mouse xenografted with human A549 cells expressing integrin alphavbeta3 at 60 uM, iv after 24 hrs by NIR Fluorescence image analysis; format: ADME, organism-based; settings: in vivo; outline: as §4
# Liver [11] = test: Biodistribution in liver of nude mouse xenografted with human A549 cells expressing integrin alphavbeta3 at 60 uM, iv after 24 hrs by NIR Fluorescence image analysis; format: ADME, organism-based; settings: in vivo; outline: as §4
# Mus musculus [12] = test: Biodistribution in tumor of nude mouse xenografted with human A549 cells expressing integrin alphavbeta3 at 60 uM, iv after 24 hrs by NIR Fluorescence image analysis; format: ADME, organism-based, Neoplasm; settings: in vivo; outline: as §4
# Zone of skin = test: Biodistribution in skin of nude mouse xenografted with human A549 cells expressing integrin alphavbeta3 at 60 uM, iv after 24 hrs by NIR Fluorescence image analysis; format: ADME, organism-based; settings: in vivo; outline: as §4
# Brain = test: Biodistribution in brain of nude mouse xenografted with human A549 cells expressing integrin alphavbeta3 at 60 uM, iv after 24 hrs by NIR Fluorescence image analysis; format: ADME, organism-based; settings: in vivo; outline: as §4
Compound,Activity (Integrin alpha-V/beta-3 [1]),Activity (Integrin alpha-V/beta-3 [2]),Drug uptake (Kidney [3]),Activity (Integrin alpha-V/beta-3 [4]),Activity (Integrin alpha-V/beta-3 [5]),Drug uptake (Liver [6]),IC50 (Integrin alpha-V/beta-3 [7]) [nM],Ki (Integrin alpha-V/beta-3 [7]) [nM],Drug uptake (Kidney [8]),Drug uptake (Pancreas),Drug uptake (Muscle tissue),Drug uptake (Mus musculus [9]),Drug uptake (Spleen),Drug uptake (Blood),Drug uptake (Mus musculus [10]),Drug uptake (Heart),Drug uptake (Liver [11]),Drug uptake (Mus musculus [12]),Drug uptake (Zone of skin),Drug uptake (Brain)
CC1(C)C(/C=C/C=C/C=C/C=C2/N(CCC(=O)O)c3ccc4ccccc4c3C2(C)C)=[N+](CCC(=O)O)c2ccc3ccccc3c21,Active,Active,,,,,,,,,,,,,,,,,,
CC1(C)C(/C=C/C=C/C=C/C=C2/N(CCC(=O)NCCCC[C@@H]3NC(=O)[C@@H](Cc4ccccc4)NC(=O)[C@H](CC(=O)O)NC(=O)CNC(=O)[C@H](CCCNC(=N)N)NC3=O)c3ccc4ccccc4c3C2(C)C)=[N+](CCC(=O)O)c2ccc3ccccc3c21.[Br-],Active,Active,Active,Active,Active,Active,[…],[…],,,,,,,,,,,,
CC1(C)C(/C=C/C=C/C=C/C=C2/N(CCC(=O)NCCCC[C@@H]3NC(=O)[C@@H](Cc4ccccc4)NC(=O)[C@H](CC(=O)O)NC(=O)CNC(=O)[C@H](CCCNC(=N)N)NC3=O)c3ccc4ccccc4c3C2(C)C)=[N+](CCC(=O)NCCCC[C@@H]2NC(=O)[C@@H](Cc3ccccc3)NC(=O)[C@H](CC(=O)O)NC(=O)CNC(=O)[C@H](CCCNC(=N)N)NC2=O)c2ccc3ccccc3c21.[Br-],Active,Active,Active,Active,Active,Active,0.281,0.043,Active,Active,Active,Active,Active,Active,Active,Active,Active,Active,Active,Active
